# In the library only some 1% were active in any assay of this set; here they are far more common.
# VIM-2 inh: VIM-2 metallo-beta-lactamase inhibitors, primary screen, biochemical, epi-absorbance readout, Pseudomonas aeruginosa enzyme; purified VIM-2, nitrocefin hydrolysis, epi-absorbance fluorescence; inhibition, % at 5.6 µM; hit rate 0.89% among 290,000;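 active means inhibition above the mean of all tested compounds plus 3 SD, cutoff set per screening run, cut at about 7.5% in these data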;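 further: red hydrolysis product quenches plate fluorescence so inhibitors raise well fluorescence; 0% = enzyme with DMSO and 100% = DMSO without enzyme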
# IMP-1 inh: IMP-1 metallo-beta-lactamase inhibitors, primary screen, biochemical, epi-absorbance readout, Pseudomonas aeruginosa enzyme. metallo-beta-lactamase IMP-1 (Pseudomonas aeruginosa). purified IMP-1, nitrocefin hydrolysis, epi-absorbance fluorescence. inhibition, % at 5.6 µM. hit rate 0.45% among 290,000. AID 1556, 2009;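 active means inhibition above the mean plus 3 SD of all compounds in the same screening run, cut at about 4.5% in these data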;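 further: 0% = IMP-1 with DMSO and 100% = DMSO wells lacking enzyme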
#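 System: Purified IMP-1 | Read-out basis: Percent enzyme inhibition | Controls: IMP-1 with DMSO as 0%, enzyme-free DMSO as 100% | Replicates: One well per compound | Doses: 5.6 µM nominal single concentration | Detection: Epi-absorbance fluorescence, 480 nm excitation, 530 nm emission | Incubation: 25 °C, 15 min preincubation, 25 min reaction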
# PDI turbidity: inhibitors of human PDI, primary screen, biochemical, turbidity, single point, plate reader | Protein disulfide-isomerase (Homo sapiens), P07237 | PDI insulin aggregation turbidity, A650, 90 min | inhibition, % at 10 µM | hit rate 0.052% among 350,000;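 active means mean inhibition across replicates of 30% or more, whatever share of single replicates reach that level; inconclusive means mean inhibition below 30% while every single replicate reaches 30%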
# Target sequence (P07237 whole entry, looked up): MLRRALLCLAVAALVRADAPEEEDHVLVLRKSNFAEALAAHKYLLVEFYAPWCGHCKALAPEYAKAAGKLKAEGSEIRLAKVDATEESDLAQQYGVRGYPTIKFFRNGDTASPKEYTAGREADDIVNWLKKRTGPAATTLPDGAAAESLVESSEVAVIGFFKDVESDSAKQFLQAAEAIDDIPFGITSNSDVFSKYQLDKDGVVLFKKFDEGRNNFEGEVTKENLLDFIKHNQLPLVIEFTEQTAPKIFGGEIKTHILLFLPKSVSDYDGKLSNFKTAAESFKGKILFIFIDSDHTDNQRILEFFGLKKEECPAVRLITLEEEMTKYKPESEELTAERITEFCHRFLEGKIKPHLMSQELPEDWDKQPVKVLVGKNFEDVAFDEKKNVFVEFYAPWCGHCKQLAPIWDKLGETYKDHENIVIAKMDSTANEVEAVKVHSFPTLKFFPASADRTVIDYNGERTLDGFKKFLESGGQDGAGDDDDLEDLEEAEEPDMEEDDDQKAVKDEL
# PvdQ inh: P. aeruginosa PvdQ acylase inhibitors, primary screen, biochemical, fluorescence, plate reader and imaging, single point; purified PvdQ acylase; PvdQ acylase [Pseudomonas aeruginosa LESB58]; inhibition, % at 10 µM; hit rate 0.063% among 340,000; in the data active means inhibition above about 30%, passing the limit was not always enough; inconclusive means no clear call, values can overlap the other calls;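 further: 0% = vehicle neutral wells and 100% = reference inhibitor wells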
# ERp5 block: inhibitors of ERp5-driven insulin aggregation, primary screen, biochemical, turbidity, absorbance 650 nm, single point | AID 651711, 2012 | inhibition, % at 9.99 µM | 90 min | hit rate 0.05% among 350,000;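 active means mean replicate inhibition above about 25%, with every replicate also reaching it, limit read from the data, passing the limit was not always enough; inconclusive means only one of those two criteria met; inactive means neither criterion met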
# PglD DTNB: C. jejuni PglD acetyltransferase inhibitors, primary screen, biochemical, DTNB colorimetric, single point | UDP-N-acetylbacillosamine N-acetyltransferase PglD (Campylobacter jejuni) | purified PglD enzyme, DTNB colorimetric CoA detection | inhibition, % at 12.5 µM | hit rate 0.098% among 360,000; in the data active means inhibition above about 16%, passing the limit was not always enough; inconclusive means no clear call, values can overlap the other calls
# Numbers without * were called inactive; ? = inconclusive; . = no result given; ! = not confirmed by another sample.
SMILES,VIM-2 inh,IMP-1 inh,PDI turbidity,PvdQ inh,ERp5 block,PglD DTNB
CCC(C(=O)O)N1C(=O)/C(=C/C(C)=C/c2ccccc2)SC1=S (stereo unspecified),8.2*,1,2,0,-4,.
Cn1c(=O)c2c(SCC(=O)N3CCOCC3)nc(-c3ccccc3F)nc2n(C)c1=O,7.9*,-2,-5,-7,1,0
CCOc1ccc(CNC(=O)Cn2c(=O)c3cccn3c3ccccc32)cc1,-1,6.2*,5,-7,-2,-3
C=C(C)Cn1c2ccc(NC(=O)NCC)cc2c(=O)n1C,.,.,2,.,7,-5
COc1ccc(S(=O)(=O)Nc2ccc3c(c2)C(=O)N([C@H](C)CO)C[C@H](C)[C@@H](CN(C)S(=O)(=O)c2ccc(C)cc2)OCCCC[C@H](C)O3)cc1,.,.,.,.,-3,-6
COc1ccc(/C=C2\Sc3ccc(C(=O)NCc4cccnc4)cc3N(C)C2=O)cc1OC,11*,-3,-5,5,9,-6
Cn1c(=O)c2c(SCc3cccnc3)nc(CC(C)(C)C)nc2n(C)c1=O,2,-1,.,-9,2,-6
COc1ccccc1C#Cc1ccc([C@H]2[C@@H](CO)N3CCCCN(C(=O)C4CC4)C[C@H]23)cc1,.,.,.,.,-3,0
COCC(=O)Nc1ccc2c(c1)OC[C@@H](C)N(Cc1cc(F)ccc1F)C[C@H](C)[C@@H](OC)CN(C)C2=O,.,.,.,.,-2,2
Cn1c(O)c(/C=C2\C=Nc3ccccc32)sc1=Nc1ccc(C(=O)O)cc1,-2,-2,54*,-9,-1,2
O=C(Nc1nn[nH]n1)C12CC3CC(CC(C3)C1)C2,9.0*,-1,2,-12,.,.
CC(=O)C(C)Oc1ccc2c3c(c(=O)oc2c1C)CCCC3 (stereo unspecified),10*,-5,3,5,.,1
COc1cc(/C=C/C(=O)N2CCCC=CC2=O)cc(OC)c1OC,.,.,.,.,5,.
Cc1cc(=O)oc2cc(OCC(=O)NCCCn3ccnc3)ccc12,12*,-3,-2,3,-11,-3
CCOC(=O)c1cnc2c(cnn2C)c1NCCC#N,1,0,-3,-11,.,0
CCN(CCO)c1nc(SC)nc2c1sc1nc(-c3ccco3)c3c(c12)CCC3,1,12*,0,12,.,-16
c1ccc(-c2ccc3c(c2)c2c4n3CCN=C4CCC2)cc1,-1,5.3*,-6,6,.,6
O=S(=O)(c1ccc2c(c1)OCCO2)N1CCC(n2nnc3cc(C(F)(F)F)ccc32)CC1,0,6.9*,-2,-24,.,6
O=C(NCc1cccnc1)Nc1cccc(NC(=O)NCc2cccnc2)c1,-4,-4,6,-7,.,0
O=C(Cc1ccccc1)N1C[C@H]2[C@@H](c3ccccc31)[C@H](CO)N2C(=O)C1CCCCC1,.,.,.,.,0,0
CN1c2ccc(-c3cccc(C#N)c3)cc2[C@@H]2[C@@H](CCN2C(=O)c2ccc(F)cc2)[C@@H]1CO,.,.,.,.,8,1
CCC(=O)Nc1ccc(N2CCN(Cc3ccccc3)CC2)cc1,0,-1,10,-7,.,1
O=C(NN1C(=O)C2C(c3ccccc3)C=CC(c3ccccc3)C2C1=O)c1ccncc1 (stereo unspecified),0,12*,7,-4,1,6
C=C1c2cccc(O)c2C(O)=C2C(=O)[C@]3(O)C(O)=C(C(N)=O)C(=O)[C@@H](N(C)C)[C@@H]3[C@@H](O)[C@H]12,8.6*,3,.,-11,1,-2
CCC(C)Nc1nc(-c2ccccn2)nc2ccccc12 (stereo unspecified),8.2*,3,-9,8,-1,-15
SMILES,VIM-2 inh,IMP-1 inh,PDI turbidity,PvdQ inh,ERp5 block,PglD DTNB
Cc1ccccc1Nc1nnc(SCC(=O)NCc2ccco2)s1,-1,-3,2,-3,.,2
O=C1OCC(c2ccccc2)=C1c1ccc(S(=O)(=O)N2CCOCC2)s1,0,44*,4,-11,.,-1
Cc1ccc([N+](=O)[O-])cc1NC(=S)NC(=O)CC(C)(C)C,3,0,3,-9,.,2
CCOC(=O)C1Nc2ccc(C(=O)O)cc2C2C=CCC12 (stereo unspecified),-1,35*,10,-13,3,-5
O=C(Nc1cccc(F)c1)N1CC(=O)N2[C@H](CO)[C@H](c3ccc(-c4cccc(F)c4)cc3)[C@@H]2C1,.,.,.,.,-3,.
CC(=O)C1=C(O)C(=O)N(Cc2ccco2)C1c1ccccc1F (stereo unspecified),-1,-2,2,2,1,.
CCCn1c2ccccc2c2nnc(SCC(=O)Nc3ncccn3)nc21,2,0,8,-8,.,-2
Cc1ccc2c(c1)c(N=Nc1cccc(C(=O)O)c1)c(O)n2C,-1,0,12,6,.,.
CCOC(=O)C1=C(C)N=c2s/c(=C/c3cccc([N+](=O)[O-])c3O)c(=O)n2C1c1ccccc1 (stereo unspecified),8.1*,-6,2,1,2,1
Cc1cc(OC(C)C(=O)NCCCN2CCCC2=O)c2c(C)c(C)c(=O)oc2c1 (stereo unspecified),0,-4,9,-19,-2,3
O=C(c1cc2ccccc2oc1=O)N(Cc1ccc2c(c1)OCO2)Cc1ccco1,-2,6.5*,8,-7,.,.
CC(C)NC(=O)N(C)C[C@H]1Oc2c(NC(=O)C3CC3)cccc2C(=O)N([C@H](C)CO)C[C@H]1C,.,.,.,.,-2,6
COc1ccc(OCC(O)CNC(=O)Nc2ccccc2)cc1 (stereo unspecified),3,3,4,1,0,-2
COC(=O)COc1ccc2oc(=O)cc(-c3cc4cccc(OC)c4o3)c2c1,-2,9.7*,3,-10,-2,-3
N#Cc1cc([N+](=O)[O-])ccc1N1CCCC1,-1,-1,0,89*,1,.
COc1ccc(OCC(O)CNC(=O)c2sccc2Cl)cc1 (stereo unspecified),-3,38*,0,-14,3,.
COc1cccc(S(=O)(=O)N2CC3(CN(C(=O)Nc4cccc(F)c4)[C@H](CO)c4[nH]c5cc(OC)ccc5c43)C2)c1,.,.,.,.,69*,.
CC(C)NC(=O)N(C)C[C@@H]1Oc2ncc(-c3cc4ccccc4o3)cc2C(=O)N([C@H](C)CO)C[C@@H]1C,.,.,.,.,28*,2
O=C(C1CCC1)N1CC2(C1)[C@H](c1ccccc1)[C@H](CO)N2CCC(F)(F)F,.,.,.,.,-1,.
COC1=C(Br)C(=O)c2ncccc2C1=O,.,.,47*,-10,7,.

# Assay outcomes as filed in PubChem BioAssay.
